From ChEMBL document CHEMBL4811246, “New organoselenides (NSAIDs-Se derivatives) as potential anticancer agents: Synthesis, biological evaluation and in silico calculations” (Eur J Med Chem, 2021)
The source made the active and inactive calls. The calls are words filed in the database; no cut-off is given here.

What was measured:
Caco-2 = assay: Cytotoxicity against human Caco2 cells assessed as reduction in cell viability measured upto 72 hrs by MTT assay; assay type: functional, cell-based; details: Caco-2, 72 h
Summary of the method: (§1)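 ATCC cells grown in RPMI 1640 with 10% FBS and penicillin/streptomycin at 37 °C, 5% CO2. Cells seeded at 1×10^4 per well and allowed 24 h to attach, then exposed to graded compound concentrations for 24, 48 and 72 h, DMSO kept below 1.25%. MTT added 3 h before the end, formazan dissolved in DMSO, OD read at 570 nm. IC50 from viability, three repetitions, mean ± SD.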

BGC-823 [1] = assay: Cytotoxicity against human BGC-823 cells assessed as reduction in cell viability measured upto 72 hrs by MTT assay; assay type: functional, cell-based; details: BGC-823, 72 h; summary of the method: as §1
MCF7 = assay: Cytotoxicity against human MCF7 cells assessed as reduction in cell viability measured upto 72 hrs by MTT assay; assay type: functional, cell-based; details: MCF7, 72 h; summary of the method: as §1
PC-3 = assay: Cytotoxicity against human PC-3 cells assessed as reduction in cell viability measured upto 72 hrs by MTT assay; assay type: functional, cell-based; details: PC-3, 72 h; summary of the method: as §1
[2] = Antioxidant activity assessed as DPPH radical scavenging activity incubated for 30 mins under dark condition relative to control; assay type: functional; parameters: concentration or dose not given beside the values
Summary of the method: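 DPPH radical scavenging: test samples at a range of concentrations mixed with DPPH solution and held 30 min in the dark, then absorbance read at 517 nm. Ascorbic acid and ebselen served as positive controls and DMSO as negative control. % activity = [(control A − sample A)/control A] × 100. Mean ± SD of three independent experiments.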

[3] = Antioxidant activity assessed as DPPH radical scavenging activity incubated for 30 mins under dark condition relative to vitamin C; assay type: functional
[4] = Antioxidant activity assessed as bleomycin-Fe2+-induced DNA degradation by measuring absorbance at 0.1 mg/ml after 1 hr; assay type: functional; parameters: unit not given here
Summary of the method: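 Stopped with EDTA, then TBA (1% w/v) and HCl (25% v/v) added and heated 80 °C for 30 min. After cooling on ice, DNA damage read as absorbance increase at 532 nm. L-ascorbic acid positive control.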

[5] = Antioxidant activity assessed as GPx-like activity by measuring oxidation of NADPH to NADP+ by NADPH-reductase coupled assay; assay type: functional
Summary of the method: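 NADPH/glutathione reductase coupled GPx-like assay: 50 mM phosphate buffer with 0.1% Triton X-100, NADPH reagent containing GSH, glutathione reductase and NADPH, and compound (0.01 ml of 41 mM). Reaction started with H2O2 (0.8 mM), and A340 decrease followed over 3 min to give ΔA/min. Values background-corrected for the H2O2 plus GSH reaction. Ebselen positive control.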

BGC-823 [6] = assay: Induction of apoptosis in human BGC-823 cells assessed as down regulation of Bcl-2 protein expression at IC50 after 48 hrs by ELISA; assay type: functional, cell-based
Summary of the method: (§2)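 Cells harvested with trypsin and lysed by freeze-thaw in liquid nitrogen, then total protein isolated. Bcl-2 and IL-2 quantified by ELISA, read at 450 nm.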

BGC-823 [7] = assay: Induction of apoptosis in human BGC-823 cells assessed as upregulation of IL-2 protein expression at IC50 after 48 hrs by ELISA; assay type: functional, cell-based; summary of the method: as §2
BGC-823 [8] = assay: Induction of apoptosis in human BGC-823 cells assessed as upregulation of caspase-3 protein expression at IC50 after 48 hrs by ELISA; assay type: functional, cell-based

Compound | IC50 (Caco-2) [µM] | IC50 (BGC-823 [1]) [µM] | IC50 (MCF7) [µM] | IC50 (PC-3) [µM] | inhibition [2] [%] | fold change (FC) [3] | Activity [4] | Activity [5] | Activity (BGC-823 [6]) | Activity (BGC-823 [7]) | Activity (BGC-823 [8])
CC(C)Cc1ccc(C(C)C(=O)O)cc1 (stereo not given) [IBUPROFEN] | > 50 | > 50 | > 50 | > 50 | – | – | – | – | – | – | –
O=C1O[C@H]([C@@H](O)CO)C(O)=C1O | – | – | – | – | 96.4 | 1 | 297 | – | – | – | –
CC1=C(CC(=O)OCCC[Se]C#N)c2cc(F)ccc2/C1=C\c1ccc([S+](C)[O-])cc1 (stereo not given) | 28.6 | 17.5 | 31.3 | 22.3 | 45.7 | 0.5 | 91.3 | Active | – | – | –
Cc1cccc(Nc2ccccc2C(=O)OCCC[Se]C(F)(F)F)c1C | 13.3 | 19.6 | 8.5 | 24.5 | 23.3 | 0.3 | 77.6 | – | – | – | –
COc1ccc2cc([C@H](C)C(=O)O)ccc2c1 [NAPROXEN] | > 50 | > 50 | > 50 | > 50 | – | – | – | – | – | – | –
O=c1[nH]cc(F)c(=O)[nH]1 [FLUOROURACIL] | 7.8 | 15.4 | – | 9.5 | – | – | – | – | – | – | –
COc1ccc2cc(C(C)C(=O)OCCC[Se]C(F)(F)F)ccc2c1 (stereo not given) | 16.3 | 10.8 | 12.4 | 18.4 | 37 | – | 91.4 | – | – | – | –
CC(C(=O)OCCC[Se]C(F)(F)F)c1cccc(C(=O)c2ccccc2)c1 (stereo not given) | 9.5 | 4.8 | 6.5 | 8.8 | 66.3 | 0.7 | 128 | Active | Active | Active | Active
CC(=O)Oc1ccccc1C(=O)O [ASPIRIN] | > 50 | > 50 | > 50 | > 50 | – | – | – | – | – | – | –
CC(C(=O)OCCC[Se]C#N)c1ccc(-c2ccccc2)c(F)c1 (stereo not given) | 27.5 | 29.4 | 22.4 | 19.7 | 17.2 | – | 86.5 | – | – | – | –
O=C(OCCC[Se]C(F)(F)F)c1ccccc1Nc1cccc(C(F)(F)F)c1 | 3.5 | 2.7 | 4.2 | 5.8 | 68.6 | 0.7 | 115 | – | Active | Active | Active
CC(C)Cc1ccc(C(C)C(=O)OCCC[Se]C(F)(F)F)cc1 (stereo not given) | 9.5 | 14.3 | 9.9 | 10.4 | 48.5 | 0.5 | 95.7 | Active | – | – | –
COc1ccc2cc(C(C)C(=O)OCCC[Se]C#N)ccc2c1 (stereo not given) | 21.5 | 17.3 | 32.8 | 22 | 24.6 | – | 81.6 | – | – | – | –
CC(C(=O)OCCC[Se]C(F)(F)F)c1ccc(-c2ccccc2)c(F)c1 (stereo not given) | 4.5 | 2.5 | 2.7 | 3.3 | 73.5 | 0.8 | 119 | – | Active | Active | Active
N#C[Se]CCCOC(=O)c1ccccc1Nc1cccc(C(F)(F)F)c1 | 8.4 | 13.7 | 14.2 | 7.5 | 51.5 | 0.5 | 76.1 | – | – | – | –
CCc1cccc2c3c([nH]c12)C(CC)(CC(=O)OCCC[Se]C(F)(F)F)OCC3 (stereo not given) | 10.4 | 18.5 | 8.7 | 19.7 | 41.4 | 0.4 | 86.4 | Active | – | – | –
CC(C(=O)OCCC[Se]C#N)c1cccc(C(=O)c2ccccc2)c1 (stereo not given) | 19.7 | 12.6 | 8.3 | 12.6 | 57.1 | – | 67.6 | Active | – | – | –
CCc1cccc2c3c([nH]c12)C(CC)(CC(=O)OCCC[Se]C#N)OCC3 (stereo not given) | 11.5 | 21.4 | 14.4 | 31.4 | 30.4 | 0.3 | 69.4 | – | – | – | –
CC1=C(CC(=O)OCCC[Se]C(F)(F)F)c2cc(F)ccc2/C1=C\c1ccc([S+](C)[O-])cc1 (stereo not given) | 16.4 | 14.4 | 19.6 | 11.6 | 44.9 | 0.5 | 73.7 | Active | – | – | –
COc1ccc2c(c1)c(CC(=O)OCCC[Se]C(F)(F)F)c(C)n2C(=O)c1ccc(Cl)cc1 | 10.5 | 7.3 | 9.3 | 7.8 | 36.6 | 0.4 | 62.6 | – | – | – | –
CC(=O)Oc1ccccc1C(=O)OCCC[Se]C#N | 14.5 | 17.3 | 8.9 | 11.2 | 27.3 | 0.3 | 78.3 | – | – | – | –
CC(C)Cc1ccc(C(C)C(=O)OCCC[Se]C#N)cc1 (stereo not given) | 14.5 | 24.5 | 19.5 | 22.5 | 31.2 | 0.3 | 60.3 | – | – | – | –
COc1ccc2c(c1)c(CC(=O)OCCC[Se]C#N)c(C)n2C(=O)c1ccc(Cl)cc1 | 32.4 | 35.5 | 29.3 | 21.8 | 44.3 | 0.4 | 72.4 | – | – | – | –
